In ChEMBL document CHEMBL5705901, “Exploiting selective BCL-2 family inhibitors to dissect cell survival dependencies and define improved strategies for cancer therapy” (Sci Transl Med, 2015):
The source made the active and inactive calls. No cut-off for these calls is given here.

What was measured:
MEF = test: Cytotoxicity against BAK knockout MEF cells assessed as reduction in cell viability incubated for 48 hrs by CellTiter-Glo cell vaibility assay; format: toxicity, cell-based; details: mouse
MOLT-4 = test: Induction of apoptosis in human MOLT-4 cells assessed as caspase-3/7 activation at 1 to 667 nM incubated for 4 hrs; format: functional, cell-based; details: dose 1-667 nM
Summary of the method: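 Molt-4 cells were incubated with increasing concentrations for 4 h, and caspase-3/7 activation was measured. Values are the mean of triplicate experiments ± SD.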

OVCAR-5 [1] = test: Antitumor activity against human OVCAR-5 xenografted in po dosed SCID mouse assessed as maximum tumor growth inhibition relative to control; format: functional
NCI-H358 [2] = test: Antitumor activity against human NCI-H358 cells xenografted in po dosed SCID mouse assessed as maximum tumor growth inhibition relative to control; format: functional
NCI-H358 [3] = test: Synergistic antitumor activity against human NCI-H358 cells xenografted in po dosed SCID mouse assessed as tumor growth delay in presence of docetaxel relative to control; format: functional
Summary of the method: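 Xenografts dosed with oral inhibitor plus intravenous docetaxel. TGImax = 100(1 − Tv/Cv), from mean treated and control tumor volumes; TGD = 100(T/C − 1), from median times to reach 1 cm3. Group size 5 mice (NCI-H747, A549-FP3, EBC-1, OVCAR-5), 8 (NCI-H358), 10 (NCI-H1650).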

NCI-H889 = test: Antiproliferative activity against human NCI-H889 assessed as reduction in cell viability incubated for 48 hrs by CellTiter-Glo cell vaibility assay; format: functional, cell-based; details: NCI-H889, 48 h
Summary of the method: (§1)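 Tumour cell lines (SCLC panel and AML panel) exposed to increasing concentrations for 48 hours, then cell viability measured. Cell-killing EC50 taken from the concentration-response.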

NCI-H211 = test: Antiproliferative activity against human NCI-H211 assessed as reduction in cell viability incubated for 48 hrs by CellTiter-Glo cell vaibility assay; format: functional, cell-based; details: NCI-H211, 48 h; summary of the method: as §1
NCI-H345 = test: Antiproliferative activity against human NCI-H345 assessed as reduction in cell viability incubated for 48 hrs by CellTiter-Glo cell vaibility assay; format: functional, cell-based; details: NCI-H345, 48 h; summary of the method: as §1
[4] = Antiproliferative activity against human NCI-H847 assessed as reduction in cell viability incubated for 48 hrs by CellTiter-Glo cell vaibility assay; format: functional, cell-based; details: NCI-H847, 48 h; summary of the method: as §1
HL-60 = test: Antiproliferative activity against human HL-60 assessed as reduction in cell viability incubated for 48 hrs by CellTiter-Glo cell vaibility assay; format: functional, cell-based; details: HL-60, 48 h; summary of the method: as §1
[5] = Antiproliferative activity against human HNT-34 assessed as reduction in cell viability incubated for 48 hrs by CellTiter-Glo cell vaibility assay; format: functional, cell-based; details: HNT-34, 48 h; summary of the method: as §1
[6] = Antiproliferative activity against human PL-21 assessed as reduction in cell viability incubated for 48 hrs by CellTiter-Glo cell vaibility assay; format: functional, cell-based; details: PL-21, 48 h; summary of the method: as §1
OCI-AML-3 = test: Antiproliferative activity against human OCI-AML-3 assessed as reduction in cell viability incubated for 48 hrs by CellTiter-Glo cell vaibility assay; format: functional, cell-based; details: OCI-AML-3, 48 h; summary of the method: as §1
[7] = Antiproliferative activity against human ME-1 assessed as reduction in cell viability incubated for 48 hrs by CellTiter-Glo cell vaibility assay; format: functional, cell-based; details: ME-1, 48 h; summary of the method: as §1
[8] = Synergistic antiproliferative activity against human HCC1500 cells assessed as reduction in cell viability by measuring bliss sum score incubated for 72 hrs in presence of docetaxel by CellTiter-Glo cell vaibility assay; format: functional
HCC1937 [9] = test: Synergistic antiproliferative activity against human HCC1937 cells assessed as reduction in cell viability by measuring bliss sum score incubated for 72 hrs in presence of docetaxel by CellTiter-Glo cell vaibility assay; format: functional
T47D = test: Synergistic antiproliferative activity against human T47D cells assessed as reduction in cell viability by measuring bliss sum score incubated for 72 hrs in presence of docetaxel by CellTiter-Glo cell vaibility assay; format: functional
A549 = test: Synergistic antiproliferative activity against human A549 cells assessed as reduction in cell viability by measuring bliss sum score incubated for 72 hrs in presence of docetaxel by CellTiter-Glo cell vaibility assay; format: functional
NCI-H1975 = test: Synergistic antiproliferative activity against human NCI-H1975 cells assessed as reduction in cell viability by measuring bliss sum score incubated for 72 hrs in presence of docetaxel by CellTiter-Glo cell vaibility assay; format: functional
NCI-H23 = test: Synergistic antiproliferative activity against human NCI-H23 cells assessed as reduction in cell viability by measuring bliss sum score incubated for 72 hrs in presence of docetaxel by CellTiter-Glo cell vaibility assay; format: functional
NCI-H1703 = test: Synergistic antiproliferative activity against human NCI-H1703 cells assessed as reduction in cell viability by measuring bliss sum score incubated for 72 hrs in presence of docetaxel by CellTiter-Glo cell vaibility assay; format: functional
OVCAR-5 [10] = test: Synergistic antiproliferative activity against human OVCAR-5 cells assessed as reduction in cell viability by measuring bliss sum score incubated for 72 hrs in presence of docetaxel by CellTiter-Glo cell vaibility assay; format: functional
HCC2218 = test: Antagonistic antiproliferative activity against human HCC2218 cells assessed as reduction in cell viability by measuring bliss sum score incubated for 72 hrs in presence of docetaxel by CellTiter-Glo cell vaibility assay; format: functional
[11] = Inhibition of granulocyte colony formation in human bone marrow cells at 0.1 to 20 uM incubated for 14 to 16 days by light microscopic analysis; format: toxicity, cell-based; details: bone marrow cell, dose lower 0.1 µM, time lower 14 day, dose upper 20 µM, time upper 16 day
Summary of the method: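 Isolated human bone marrow cells cultured in semisolid medium with increasing inhibitor concentrations; granulocyte (neutrophil) colonies counted by light microscopy after 15–16 days; triplicate means with SD; Student's t test versus solvent control.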

ZR-75-1 = test: Induction of apoptosis in human ZR-75-1 cells assessed as increase in caspase cleavage incubated for 48 hrs in presence of docetaxel by immunoblot analysis; format: functional, cell-based
MDA-MB-468 = test: Induction of apoptosis in human MDA-MB-468 cells assessed as increase in caspase cleavage incubated for 48 hrs in presence of docetaxel by immunoblot analysis; format: functional, cell-based
MDA-MB-361 = test: Induction of apoptosis in human MDA-MB-361 cells assessed as accumulation of cells with sub-G0-G1 DNA content at 1 uM incubated for 48 hrs in presence of docetaxel by flow cytometric analysis; format: functional, cell-based
MDA-MB-175-VII = test: Induction of apoptosis in human MDA-MB-175-VII cells assessed as accumulation of cells with sub-G0-G1 DNA content at 1 uM incubated for 48 hrs in presence of docetaxel by flow cytometric analysis; format: functional, cell-based
HCC1937 [12] = test: Induction of apoptosis in human HCC1937 cells assessed as accumulation of cells with sub-G0-G1 DNA content at 1 uM incubated for 48 hrs in presence of docetaxel by flow cytometric analysis; format: functional, cell-based
[13] = Inhibition of granulocyte colony formation in human bone marrow cells at 0.1 to 20 uM incubated for 14 to 16 days in presence of docetaxel by light microscopic analysis; format: toxicity, cell-based; details: bone marrow cell, dose lower 0.1 µM, time lower 14 day, dose upper 20 µM, time upper 16 day
Summary of the method: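 Human bone marrow granulocyte colony-forming assay in semisolid medium, increasing inhibitor concentrations ± 5 nM docetaxel; colonies counted by light microscopy after 14 days; triplicate means with SD; combinations compared with docetaxel alone by Student's t test.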

Row | SMILES | Activity (MEF) | EC50 (NCI-H889) [nM] | EC50 (NCI-H211) [nM] | EC50 (NCI-H345) [nM] | EC50 [4] [nM] | EC50 (HL-60) [nM] | EC50 [5] [nM] | EC50 [6] [nM] | EC50 (OCI-AML-3) [nM] | EC50 [7] [nM] | Activity [11] | further results
1 | Cc1c(-c2ccc(N3CCc4cccc(C(=O)Nc5nc6ccccc6s5)c4C3)nc2C(=O)O)cnn1CC12CC3CC(CC(C3)C1)C2 | Non-Toxic |  |  |  |  |  |  |  |  |  |  | Activity (MOLT-4): Active; TGI (OVCAR-5 [1]): 34%; TGI (NCI-H358 [2]): 62%; Activity (NCI-H358 [3]): 233%
2 | CN(C)CC#Cc1ccc(OCCCc2sc(N3CCc4cccc(C(=O)Nc5nc6ccccc6s5)c4C3)nc2C(=O)O)c(F)c1 [A-1155463] | Non-Toxic | 6310 | 1350 | > 10000 | 3 | > 5000 | 680 | > 5000 | > 5000 | > 5000 | Non-Toxic | Activity_index [8]: 146; Activity_index (HCC1937 [9]): 332; Activity_index (T47D): 250; Activity_index (A549): 137; Activity_index (NCI-H1975): 6; Activity_index (NCI-H23): 97; Activity_index (NCI-H1703): 29; Activity_index (OVCAR-5 [10]): 706; Activity_index (HCC2218): -250
3 | CC1(C)CCC(c2ccc(Cl)cc2)=C(CN2CCN(c3ccc(C(=O)NS(=O)(=O)c4ccc(N[C@H](CCN5CCOCC5)CSc5ccccc5)c(S(=O)(=O)C(F)(F)F)c4)cc3)CC2)C1 [NAVITOCLAX] |  | 53 | 100 | 300 | 140 | 40 | 30 | 190 | > 5000 | > 5000 | Toxic | Activity (ZR-75-1): Active; Activity (MDA-MB-468): Active; Activity (MDA-MB-361): Active; Activity (MDA-MB-175-VII): Active; Activity (HCC1937 [12]): Active; Activity [13]: Toxic
